Test results reported in PMC9827987 (Chemmedchem, 2022).
Like-named read-outs stand apart in the source and are kept apart here.

Assays:
PfDHFR-WT = PfDHFR-WT (Plasmodium falciparum, UniProt P13922, N108S/R59C); test: DHFR enzyme inhibition assay, wild type; type: biochemical
[1] = tested on: P. falciparum TM4/8.2 (wild type PfDHFR); test: In vitro antimalarial activity, 3H-hypoxanthine incorporation, TM4/8.2; type: cell-based; details: Plasmodium falciparum
[2] = tested on: P. falciparum V1/S (QM PfDHFR); test: In vitro antimalarial activity, 3H-hypoxanthine incorporation, V1S; type: cell-based; details: Plasmodium falciparum, read-out: IC50 PfV1S
How it was run: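 P. falciparum V1/S (quadruple-mutant PfDHFR, chloroquine-resistant) grown in human erythrocytes at 37 °C under 3% CO2. Medium was RPMI 1640 with 25 mM HEPES, 0.2% NaHCO3, 40 µg/mL gentamicin and 8% human serum. Activity was measured by ³H-hypoxanthine incorporation.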

HsDHFR = target: T1, HsDHFR (Homo sapiens, UniProt P00374); test: biochemical
T1 sequence (P00374 1-187): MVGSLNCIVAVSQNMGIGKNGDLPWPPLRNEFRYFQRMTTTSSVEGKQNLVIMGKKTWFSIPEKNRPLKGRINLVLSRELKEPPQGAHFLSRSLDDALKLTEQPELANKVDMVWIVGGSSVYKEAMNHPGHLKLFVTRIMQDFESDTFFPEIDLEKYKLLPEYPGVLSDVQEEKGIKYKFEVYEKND

KB cells = test: Cytotoxicity, sulforhodamine B staining, KB; type: cell-based; details: Homo sapiens, read-out: IC50 KB
PfDHFR-QM = PfDHFR-QM (Plasmodium falciparum, UniProt P13922, I164L/N51I); test: DHFR enzyme inhibition assay, quadruple mutant; type: biochemical
[3] = read-out: IC50 PfTM4/8.2, WT P. falciparum, drug sensitive strain

| Structure (SMILES) | Ki (PfDHFR-WT) | IC50 ([1]; read-out: IC50 PfTM4/8.2) | IC50 [2] | Ki (HsDHFR) | IC50 (KB cells) | Ki (PfDHFR-QM) | IC50 [1, 3] |
| --- | --- | --- | --- | --- | --- | --- | --- |
| Nc1nc(N)c(CNCCc2ccc(F)cc2)c(C2CCCCC2)n1 [7 t, 6‐Cyclohexyl‐5‐{[(4‐fluorophenethyl)amino]methyl}pyrimidine‐2,4‐diamine] | 0.08 ± 0.009 µM | 2.2 ± 0.1 µM | 7 ± 2 µM | > 250 µM | 56 ± 5 µM | 0.136 ± 0.007 µM | – |
| Nc1nc(N)c(CNCCc2ccccc2F)c(C2CC2)n1 [7 g, 6‐Cyclopropyl‐5‐{[(2‐fluorophenethyl)amino]methyl}pyrimidine‐2,4‐diamine] | 0.0082 ± 0.0003 µM | – | 25 ± 2 µM | 0.205 ± 0.001 µM | > 100 µM | 0.031 ± 0.002 µM | 12 ± 5 µM |
| Nc1nc(N)c(CNCCc2ccccc2Cl)c(C2CC2)n1 [7 j, 6‐Cyclopropyl‐5‐{[(2‐chlorophenethyl)amino]methyl}pyrimidine‐2,4‐diamine] | 0.0093 ± 0.0005 µM | – | 17 ± 3 µM | 0.304 ± 0.016 µM | 83 ± 7 µM | 0.023 ± 0.0006 µM | 0.4 ± 0.01 µM |
| CCc1nc(N)nc(N)c1-c1ccc(Cl)cc1 [PYR, pyrimethamine, reference compound] | – | 0.05 ± 0.007 µM | > 100 µM | – | 60 ± 26 µM | – | 0.053 µM |
| COc1cccc(CCNCc2c(N)nc(N)nc2C2CCCCC2)c1 [7 p, 6‐Cyclohexyl‐5‐{[(3‐methoxyphenethyl)amino]methyl}pyrimidine‐2,4‐diamine] | 0.031 ± 0.005 µM | 3.5 ± 0.2 µM | 4.1 ± 0.3 µM | > 500 µM | 23 ± 0.3 µM | 0.056 ± 0.002 µM | – |
| COc1cccc(CCNCc2c(N)nc(N)nc2C2CC2)c1 [7 e, 6‐Cyclopropyl‐5‐{[(3‐methoxyphenethyl)amino]methyl}pyrimidine‐2,4‐diamine] | 0.0044 ± 0.0002 µM | – | 13 ± 1 µM | 1.04 ± 0.034 µM | 74 ± 4 µM | 0.026 ± 0.0005 µM | 4.2 ± 0.2 µM |
| CC1(C)N=C(N)N=C(N)N1c1ccc(Cl)cc1 [CYC, cycloguanil, reference compound] | – | 0.03 ± 0.005 µM | 92 ± 6 µM | – | > 100 µM | 0.42 ± 0.13 µM | – |
| COc1ccc(CCNCc2c(N)nc(N)nc2C2CC2)cc1 [7 f, 6‐Cyclopropyl‐5‐{[(4‐methoxyphenethyl)amino]methyl}pyrimidine‐2,4‐diamine] | 0.0035 ± 0.0004 µM | – | 15 ± 3 µM | 0.647 ± 0.006 µM | 72 ± 1 µM | 0.029 ± 0.0006 µM | 3.5 ± 0.2 µM |
| COc1ccccc1CCNCc1c(N)nc(N)nc1-c1ccccc1 [7 a, 6‐Phenyl‐5‐{[(2‐methoxyphenethyl)amino]methyl}pyrimidine‐2,4‐diamine] | 0.243 ± 0.021 µM | 27 ± 3 µM | 54 ± 2 µM | > 500 µM | > 100 µM | 0.208 ± 0.003 µM | – |
| Nc1nc(N)c(CNCCc2ccc(Cl)c(Cl)c2)c(C2CCCCC2)n1 [7 y, 6‐Cyclohexyl‐5‐{[(3,4‐dichlorophenethyl)amino]methyl}pyrimidine‐2,4‐diamine] | 0.009 ± 0.0007 µM | 3.5 ± 0.3 µM | 4 ± 0.3 µM | > 250 µM | 22 ± 0.1 µM | 0.028 ± 0.003 µM | – |
| Nc1nc(N)c(CNCCc2ccc(Cl)cc2)c(C2CCCCC2)n1 [7 w, 6‐Cyclohexyl‐5‐{[(4‐chlorophenethyl)amino]methyl}pyrimidine‐2,4‐diamine] | – | 3.1 ± 0.2 µM | 4.5 ± 0.3 µM | > 500 µM | 23 ± 0.2 µM | 0.06 ± 0.001 µM | – |
| Nc1nc(N)c(CNCCc2ccc(Cl)cc2Cl)c(C2CCCCC2)n1 [7 x, 6‐Cyclohexyl‐5‐{[(2,4‐dichlorophenethyl)amino]methyl}pyrimidine‐2,4‐diamine] | 0.007 ± 0.0003 µM | 2.5 ± 0.4 µM | 4.9 ± 0.3 µM | > 250 µM | 62 ± 3 µM | 0.123 ± 0.008 µM | – |
| Nc1nc(N)c(CNCCc2ccc(Cl)cc2Cl)c(C2CC2)n1 [7 m, 6‐Cyclopropyl‐5‐{[(2,4‐dichlorophenethyl)amino]methyl}pyrimidine‐2,4‐diamine] | 0.002 ± 3e-05 µM | – | 6.3 ± 1.2 µM | 0.131 ± 0.005 µM | 66 ± 2 µM | – | 3.6 ± 0.2 µM |
| Nc1nc(N)c(CNCCc2cccc(F)c2)c(C2CC2)n1 [7 h, 6‐Cyclopropyl‐5‐{[(3‐fluorophenethyl)amino]methyl}pyrimidine‐2,4‐diamine] | 0.01 ± 0.0003 µM | – | 20 ± 2 µM | 0.458 ± 0.031 µM | > 100 µM | 0.026 ± 0.002 µM | 4.2 ± 0.3 µM |
| COc1cccc(CCNCc2c(N)nc(N)nc2-c2ccccc2)c1 [7 b, 6‐Phenyl‐5‐{[(3‐methoxyphenethyl)amino]methyl}pyrimidine‐2,4‐diamine] | 0.107 ± 0.003 µM | 27 ± 4 µM | 48 ± 1 µM | > 500 µM | > 100 µM | 0.074 ± 0.001 µM | – |
| Nc1nc(N)c(CNCCc2ccc(Cl)c(Cl)c2)c(C2CC2)n1 [7 n, 6‐Cyclopropyl‐5‐{[(3,4‐dichlorophenethyl)amino]methyl}pyrimidine‐2,4‐diamine] | 0.0013 ± 6e-05 µM | – | 4.4 ± 0.1 µM | 0.202 ± 0.006 µM | 23 ± 0.5 µM | 0.013 ± 4e-05 µM | 3.3 ± 0.1 µM |
| Nc1nc(N)c(CNCCc2cccc(F)c2)c(C2CCCCC2)n1 [7 s, 6‐Cyclohexyl‐5‐{[(3‐fluorophenethyl)amino]methyl}pyrimidine‐2,4‐diamine] | 0.076 ± 0.005 µM | 3 ± 0.4 µM | 11 ± 2 µM | > 500 µM | 62 ± 3 µM | 0.074 ± 0.002 µM | – |
| Nc1nc(N)c(CNCCc2cccc(Cl)c2)c(C2CC2)n1 [7 k, 6‐Cyclopropyl‐5‐{[(3‐chlorophenethyl)amino]methyl}pyrimidine‐2,4‐diamine] | 0.0025 ± 0.0001 µM | – | 14 ± 4 µM | 0.345 ± 0.007 µM | 82 ± 13 µM | 0.02 ± 0.0009 µM | 4.2 ± 0.9 µM |
| Nc1nc(N)c(CNCCc2cccc(Cl)c2)c(C2CCCCC2)n1 [7 v, 6‐Cyclohexyl‐5‐{[(3‐chlorophenethyl)amino]methyl}pyrimidine‐2,4‐diamine] | 0.025 ± 0.001 µM | 3.1 ± 0.4 µM | 4 ± 0.2 µM | > 250 µM | 23 ± 0.2 µM | 0.036 ± 0.004 µM | – |
| COc1ccc(CCNCc2c(N)nc(N)nc2-c2ccccc2)cc1 [7 c, 6‐Phenyl‐5‐{[(4‐methoxyphenethyl)amino]methyl}pyrimidine‐2,4‐diamine] | 0.086 ± 0.013 µM | 28 ± 5 µM | 34 ± 2 µM | > 500 µM | > 100 µM | 0.069 ± 0.005 µM | – |
| Nc1nc(N)c(CNCCc2ccccc2Cl)c(C2CCCCC2)n1 [7 u, 6‐Cyclohexyl‐5‐{[(2‐chlorophenethyl)amino]methyl}pyrimidine‐2,4‐diamine] | 0.022 ± 0.002 µM | 3.3 ± 0.3 µM | 16 ± 1 µM | > 250 µM | 22 ± 0.05 µM | 0.038 ± 0.001 µM | – |
| Nc1nc(N)c(CNCCc2ccccc2F)c(C2CCCCC2)n1 [7 r, 6‐Cyclohexyl‐5‐{[(2‐fluorophenethyl)amino]methyl}pyrimidine‐2,4‐diamine] | 0.061 ± 0.0015 µM | 4.1 ± 0.7 µM | 16 ± 2 µM | > 500 µM | 48 ± 14 µM | 0.083 ± 0.001 µM | – |
| COc1ccc(CCNCc2c(N)nc(N)nc2C2CCCCC2)cc1 [7 q, 6‐Cyclohexyl‐5‐{[(4‐methoxyphenethyl)amino]methyl}pyrimidine‐2,4‐diamine] | 0.032 ± 0.001 µM | 1.8 ± 0.1 µM | 3.7 ± 0.2 µM | > 500 µM | 23 ± 0.2 µM | 0.055 ± 0.002 µM | – |
